This is an account of results in ChEMBL document CHEMBL1153730, “Bioactive constituents of the stem bark of Beilschmiedia zenkeri” (J Nat Prod, 2009).

One assay concerns Bacillus subtilis. The assay can be described thus: Antibacterial activity against Bacillus subtilis by agar well diffusion method. It counts as functional. The essentials:
(§1)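 Agar well diffusion on pure compounds, with the value reported as MIC. Ampicillin was the positive control for B. subtilis and gentamicin for P. agarici.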

In a further assay the test system is Pseudomonas agarici. The assay can be described thus: Antibacterial activity against Pseudomonas agarici by agar well diffusion method. The assay is classed as functional. The method in brief:
as §1

The next assay concerns Streptococcus minor. The assay can be described thus: Antibacterial activity against Streptococcus minor by agar well diffusion method. It counts as functional. The method in brief: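 Agar well diffusion run on extracts and pure compounds, following earlier reports. Ampicillin served as the positive control for this strain. Activity was reported as MIC (µM).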
The test system of a further assay is Plasmodium falciparum. The assay can be described thus: Antiplasmodial activity against chloroquine-resistant Plasmodium falciparum W2 rings after 48 hrs by FACS analysis. It counts as functional, organism-based. The settings on record: W2, 48 h.

pIC50: −log10 of the molar value. Converted amounts (≈) assume the structure as drawn. The source made the active and inactive calls. The rule behind the calls is not given here.

Take `COc1cc2c(c(O)c1OC)[C@H](O[C@@H]1C[C@@H](c3ccccc3)Oc3cc(OC)c(OC)c(OC)c31)C[C@@H](c1ccccc1)O2` [BEILSCHMIEFLAVONOID B]: the result in the assay with Bacillus subtilis and in the assay with Pseudomonas agarici was inactive. Inhibition of growth in the assay with Streptococcus minor (MIC) required 198 µM (≈ 119 µg/mL).

In turn, `COc1cc(O)c2c(c1OC)OC(c1ccccc1)CC2=O` (stereo not given) gave a pIC50 in the assay on Plasmodium falciparum of 5.03. The outcome in the assay on Bacillus subtilis, in the assay with Pseudomonas agarici and with Streptococcus minor was inactive.

With `O=C(/C=C/c1ccccc1)NCCc1ccc2c(c1)OCO2`, the outcome in the assay on Bacillus subtilis, in the assay with Pseudomonas agarici and in the assay on Streptococcus minor was inactive.

For the compound `C=C(C)[C@@H]1CC[C@]2(C(=O)O)CC[C@]3(C)[C@H](CC[C@@H]4[C@@]5(C)CC[C@H](O)C(C)(C)[C@@H]5CC[C@]43C)[C@@H]12` [BETULINIC ACID], the pIC50 in the assay with Plasmodium falciparum was 5.28. Also, the outcome in the assay with Bacillus subtilis, in the assay on Pseudomonas agarici and with Streptococcus minor was inactive.

With `COc1cc2c(c(OC)c1OC)[C@H](OC)C[C@@H](c1ccccc1)O2`, the outcome in the assay on Bacillus subtilis, with Pseudomonas agarici and in the assay on Streptococcus minor was inactive.

In the case of `COc1cc2c(c(OC)c1OC)[C@H](O)C[C@@H](c1ccccc1)O2`, the outcome with Bacillus subtilis, in the assay with Pseudomonas agarici and in the assay on Streptococcus minor was inactive.

Turning to `COc1cc2c(c(OC)c1OC)[C@H](O[C@@H]1C[C@@H](c3ccccc3)Oc3cc(OC)c(OC)c(OC)c31)C[C@@H](c1ccccc1)O2`, the outcome with Bacillus subtilis, with Pseudomonas agarici and in the assay with Streptococcus minor was inactive.

As to `CCCCCCCCCCCCCCC(=O)OC[C@@H](O)CO`, the outcome in the assay with Bacillus subtilis, in the assay with Pseudomonas agarici and in the assay on Streptococcus minor was inactive.

`CC(C)CNC(=O)/C=C/C=C/CCCCCC/C=C/c1ccc2c(c1)OCO2` [GUINEENSINE] had a pIC50 in the assay with Plasmodium falciparum of 5.43. In addition, the MIC in the assay on Bacillus subtilis was 163 µM (≈ 62.5 µg/mL); against Pseudomonas agarici, 81.5 µM (≈ 31.3 µg/mL). Further, the outcome with Streptococcus minor was inactive.
